Only some compounds are listed: those with a hit (about 3.5% of all), similar ones and a draw of the others.
MrgX1 PAM = allosterically activates human MrgX1 receptor signaling; Q96LB2; MrgX1-HEK293, Fluo-4 calcium flux, FDSS; active compounds read high; B-score at 10 µM; actives 0.63% (n = 310,000); AID 588675;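 active = plate-corrected calcium response at least 3 library SD above typical, normal starting fluorescence, not activating the receptor alone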;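 also: compound read alongside a low EC10 to EC30 dose of BAM8-22 agonist; peak minus trough fluorescence over baseline measured at the second addition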
MrgX1 antag = blocks BAM8-22 activation of human MrgX1 receptor. Q96LB2. MRGX1-HEK293 calcium flux, Fluo-4, BAM8-22 antagonism; active compounds read low. B-score at 10 µM. actives 1.3% (n = 310,000). AID 588676;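 active = calcium-response B-score plate-corrected more than 3 library SD below zero, starting fluorescence within 5 deviations, no agonist response on first addition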;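 also: peak minus trough fluorescence over baseline after final BAM8-22 challenge near maximal dose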
MrgX1 agonist = human MrgX1 receptor agonism, primary screen; MrgX1-HEK293 cells, Fluo-4 calcium fluorescence, agonist mode; active compounds read high; B-score at 10 µM; actives 0.44% (n = 310,000);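 active = calcium response B-score plate-corrected fluorescence ratio at least 3 library SD, with starting fluorescence B-score inside 5 SD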
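times = overnight plating, then 30 min 37 °C plus 30 min room-temperature dye loading | assay system = stable human MrgX1 HEK293 cell line | input = fifteen thousand cells per well | signal = kinetic calcium dye fluorescence, Fluo-4 NW | dosing = compound delivered in addition one of three | read-out = B-scored fluorescence response ratio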
RGS4 inh = human RGS4 inhibition; AID 463165; P49798; actives 0.45% (n = 310,000); B-score at 10 µM; HEK293 M3R/RGS4 inducible, Fluo-4 calcium flux; active compounds read high; triggered by carbachol at its EC20;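 active = B-score, a plate-corrected calcium signal, over three deviations above library mean, with baseline fluorescence within five deviations of library mean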;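 also: RGS4 expression induced by doxycycline in cells with stable M3 receptor; B-score is computed from the integrated fluorescence ratio over baseline after carbachol; higher B-score means a larger calcium signal and so more RGS4 inhibition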
Target sequence (P49798 whole entry, looked up): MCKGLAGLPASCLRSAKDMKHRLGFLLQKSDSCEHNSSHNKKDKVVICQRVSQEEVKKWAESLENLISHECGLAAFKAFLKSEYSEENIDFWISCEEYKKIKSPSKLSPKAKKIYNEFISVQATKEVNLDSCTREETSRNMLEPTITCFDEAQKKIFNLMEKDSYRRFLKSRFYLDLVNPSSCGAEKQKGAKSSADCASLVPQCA
RGS4 pot = RGS4 potentiation or activation; HEK293 M3R/inducible RGS4, carbachol calcium flux Fluo4; active compounds read low; AID 463111; actives 0.92% (n = 310,000); B-score at 10 µM;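 active = B-score of the integrated calcium signal more than 4 SD below the library mean, with starting fluorescence not abnormally high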;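 also: negative B-score means reduced calcium response which marks RGS4 activation or potentiation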
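Material: M3R-expressing HEK293 line, RGS4 induced by doxycycline | Schedule: Overnight RGS4 induction, 30 min dye load 37 °C, 20 min compound RT | Measured by: Fluo4 fluorescence kinetic imaging of calcium | Read-out: Integrated calcium ratio converted to B score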
A number is an active result; - = inactive; . = no result shown; ! = a repeat was not active.

SMILES	MrgX1 PAM	MrgX1 antag	MrgX1 agonist	RGS4 inh	RGS4 pot
O=[N+]([O-])c1cccc(S(=O)(=O)N/N=C\c2ccc3c(c2)OCO3)c1	13	-	-	-	-
O=C1C2C3C=CC(CO)(O3)C2C(=O)N1c1ccccc1-c1ccccc1 (stereo not given)	-	-	34	.	.
CCOc1ccc(OCc2ccc(C(=O)N3CCCC3)o2)cc1	-	-	-	-	-
Cc1cc(-n2c(C)cc(C(=O)CSc3ncnc4ccccc34)c2C)no1	-	-4.7	-	-	-
COc1ccc(N2CC(O)(c3ccc(OC(F)F)cc3)[N+]3=C2CCCC3)cc1 (stereo not given)	-	-	-	-	-8.33
Cc1nn(Cc2c(Cl)cccc2Cl)c(C)c1NC(=O)CCCn1nc(C)c([N+](=O)[O-])c1C	-	-4.54	-	-	-
COc1ccc(-c2noc(N3CCC(C(=O)NC(C)c4ccccc4)CC3)n2)cc1 (stereo not given)	-	-	-	-	-
CCC(=O)N1CCN(c2ccc(NC(=O)c3cc4ccccc4o3)cc2Cl)CC1	-	-	-	-	-7.48
Cc1cc(C(=O)NNC(=O)c2ccc(C)s2)c(C)o1	-	-	-	-	-
CC1CC(C)CN(CCCNC(=O)c2cc3c(=O)[nH]c4ccccc4c3n2C)C1 (stereo not given)	-	-	-	-	-
CCC1=NN2C(=N)/C(=C\c3cccn3-c3ccc(Cl)cc3)C(=O)N=C2S1	8.1	-	-	-	-
S=C(NCCc1ccccc1)Nc1ccc(Cl)cc1	-	-	-	-	-
CCCCn1c(N)c(N(CC(C)C)C(=O)CCC2CCCCC2)c(=O)[nH]c1=O	-	-	-	-	-
N#C/C(=C/c1ccc(N2CCCCC2)cc1)c1cccc(F)c1	-	-	-	-	-
O=C(N/N=C/c1cn(-c2ccccc2)nc1-c1cccs1)c1ccccc1F	-	-	-	-	-7.36
Clc1ccc(OCCN2CCOCC2)cc1	-	-	-	-	-
Cn1c(=O)c2nc3ccccc3nc2n(C)c1=O	-	-	-	-	-7.5
CCCc1cc(C(=O)Nc2cccc3ccccc23)n(C)n1	-	-	-	-	-
O=C(O)CSCC(=O)N1N=C2/C(=C/c3ccccc3)CCCC2C1c1ccccc1 (stereo not given)	-	-	-	-	-
O=C(NNC(=O)c1ccccc1Cl)c1cc2cc(OC(F)(F)F)ccc2[nH]1	7.53	-	-	-	-
CC(C)(C)c1cc(C(=O)C[n+]2ccc(C(=O)NCCCO)cc2)cc(C(C)(C)C)c1O	-	-	-	-	-
CN(Cc1nccn1C)C(=O)CC1C(=O)NCCN1CC(c1ccccc1)c1ccccc1 (stereo not given)	-	-	-	-	-
Cc1ccc(S(=O)(=O)N(C)c2ccc(C(=O)Nc3ccc(C)cn3)cc2)cc1	-	-	-	-	-
CCOC(=O)CC(=O)CSc1nc(-c2cccnc2)cc(C)c1C#N	-	-4.88	-	-	-
CN1CC=C2C(C#N)=C(N)C(C#N)(C#N)C(c3cccc(Cl)c3Cl)C2C1 (stereo not given)	-	-5.5	-	-	-
SMILES	MrgX1 PAM	MrgX1 antag	MrgX1 agonist	RGS4 inh	RGS4 pot
COc1ccccc1NC(=S)N/N=C/c1ccc(O)cc1	8.97	-	-	-	-
COC(=O)C1=CN(C2CC2)C=C(C(=O)OC)C1c1ccc(C(F)(F)F)cc1	-	-6.61	-	-	-
O=C(CCN1C(=O)/C(=C/C=C/c2ccccc2)SC1=S)Nc1nc2ccccc2s1	-	-	-	-	-
CCCCN(CCCC)CCCN1CC(=O)N2[C@@H](Cc3c([nH]c4ccccc34)C2(C)C)C1=O	-	-	-	-	-8.44
CCc1ccc2nc(N(CCCN(C)C)C(=O)c3ccc(S(=O)(=O)N4CCCc5ccccc54)cc3)sc2c1	-	-	-	-	-7.31
Cc1cccc(NC(=S)N(CCN2CCOCC2)Cc2cc3cc4c(cc3[nH]c2=O)OCCO4)c1	-	-	-	-	-
Cc1ccc(-n2c(O)c(/C=N/n3cnnc3)c3ccccc3c2=O)cc1	9.4!	-	-	-	-
Cc1noc(/C=C/N(C)C)c1S(=O)(=O)N(C)Cc1ccc(F)cc1	-	-	-	-	-
CC(C)(C)c1ccc(/C=C/C(=O)N2CCN(c3ncccn3)CC2)cc1	-	-6.26	-	-	-

Source: PubChem BioAssay
